Screening data: PubChem BioAssay, Johns Hopkins Ion Channel Center
The list is not random: actives were taken first. Their share in the collection is about 3.7%.
KCNQ1 act – potentiators or activators of human KCNQ1 potassium channel | P51787 | CHO-K1 KCNQ1, thallium flux FluxOR fluorescence; hits give high values | B-score at 10 µM | 310,000 compounds, 0.35% hits;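 active means fluorescence ratio B-score, a plate-corrected score, at least three library SD, with initial intensity B-score within 5 SD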
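Assay system: CHO-K1 cells stably expressing KCNQ1. Medium: assay buffer for compound exposure, DMSO matched across wells. Timing: 37 °C overnight plating, 90-min dark dye load, 20-min compound pretreatment. Signal: kinetic FluxOR fluorescence, 10 s baseline plus 110 s post-stimulus.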
KCNQ1 inh – blocks the human KCNQ1 potassium channel | 310,000 compounds, 1.3% hits | CHO-K1 KCNQ1, FluxOR thallium flux fluorescence; hits give high values | AID 2642 | B-score at 10 µM;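 active means compounds whose thallium flux B-score, printed positive for inhibition, exceeds three library SD while starting fluorescence stays within three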;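 further: channel opened by potassium depolarization with thallium stimulus after 20 min compound exposure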
KCNK3 block – human KCNK3 channel inhibition, primary screen; B-score at 10 µM; CHO-KCNK3 thallium flux, FluxOR fluorescence; hits give low values; AID 602410; 340,000 compounds, 0.84% hits;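 active means B-score under library mean minus 4 SD, starting fluorescence ratio at most library mean plus 5 SD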;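 further: more negative B-score means stronger inhibition of thallium flux through KCNK3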
Kir21 block – inhibitors of mouse Kir2.1 inward-rectifier potassium channel | AID 1672 | B-score at 10 µM | 310,000 compounds, 0.85% hits | P35561 | HEK293-Kir2.1, FluxOR thallium flux fluorescence; hits give low values;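 active means fluorescence ratio B-score at or below minus 3 SD of library scores, with starting-brightness B-score within 2 SD, cut at about -4.2 in these data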;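 further: channel flux triggered by added potassium and thallium sulfate stimulus; B-score of peak minus minimum fluorescence over baseline after thallium stimulus; more negative B-score means stronger Kir2.1 block with less thallium influx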
KCNK9 block – blocks the human KCNK9 two-pore domain potassium channel | Q9NPC2 | HEK293 KCNK9, FluxOR thallium flux fluorescence; hits give low values | B-score at 10 µM | 310,000 compounds, 1.2% hits | AID 488922;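 active means ratio B-score over 3 SD below the library mean, with starting fluorescence within 5 SD of its mean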;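 further: negative B-score means less thallium flux so channel inhibition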
hERG rescue – hERG (human) protection from proarrhythmic block | 310,000 compounds, 0.51% hits | CHO-hERG, FluxOR thallium flux, dofetilide IC70 present | activation (rescue from dofetilide block), less the hit threshold, % at 10 µM | Q12809 | AID 1511;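 active means activation above the mean of controls blocked by dofetilide plus 5 SD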;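 further: thallium influx through hERG after potassium depolarization seen as dye fluorescence rise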
KCNQ1 inh valid – confirmation of human KCNQ1 potassium channel inhibitors; shares compounds with KCNQ1 inh; KCNQ1 cell line, FluxOR thallium flux fluorescence; inhibition, % at 10 µM; 1,600 compounds, 93% hits; AID 588353;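 active means primary screen active, with duplicate mean exceeding buffer control mean plus 3 SD of buffer wells, cut at about 28% in these data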;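 further: 0% = buffer control ratio and 100% = XE991 inhibitor control ratio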
CHO KCNQ1 ctr – KCNQ1 inhibitor counter-screen hit in parental CHO cells. shares compounds with KCNQ1 inh. parental CHO-K1, FluxOR thallium flux fluorescence ratio; hits give low values; zero means no signal rise above baseline. fluorescence ratio (Tl flux) at 10 µM. 1,600 compounds, 21% hits. AID 588366;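 active means mean of duplicate thallium-flux fluorescence ratios in parental host cells more than 5 SD below the buffer control mean, cut at about 0.38 in these data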;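 further: ratio is peak minus minimum fluorescence divided by baseline fluorescence; actives read low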
KCNQ1 ephys val – human KCNQ1 inhibition validated by electrophysiology; KCNQ1-CHO cells, automated patch clamp current; shares compounds with KCNQ1 inh; 490 compounds, 20% hits; calls only at 10 µM;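 active means KCNQ1 current drop exceeding 3 SD of negative control wells, seen in both duplicate runs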;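 further: steady state current during a 2 s step from -80 to +40 mV; negative values mean current inhibition and positive values mean potentiation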
KCNQ2 inh – KCNQ1 inhibitor that also blocks rat KCNQ2 channel. inhibition, % at 10 µM. shares compounds with KCNQ1 inh. 1,600 compounds, 71% hits. KCNQ2 cells, FluxOR thallium flux fluorescence. AID 651746;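 active means mean percent inhibition of the KCNQ2 thallium signal more than 5 SD above the buffer-only control wells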;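 further: KCNQ2 expressed in CHO cells; 0% = buffer control wells and 100% = XE-991 inhibitor control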
Target sequence (O88943 whole entry, looked up): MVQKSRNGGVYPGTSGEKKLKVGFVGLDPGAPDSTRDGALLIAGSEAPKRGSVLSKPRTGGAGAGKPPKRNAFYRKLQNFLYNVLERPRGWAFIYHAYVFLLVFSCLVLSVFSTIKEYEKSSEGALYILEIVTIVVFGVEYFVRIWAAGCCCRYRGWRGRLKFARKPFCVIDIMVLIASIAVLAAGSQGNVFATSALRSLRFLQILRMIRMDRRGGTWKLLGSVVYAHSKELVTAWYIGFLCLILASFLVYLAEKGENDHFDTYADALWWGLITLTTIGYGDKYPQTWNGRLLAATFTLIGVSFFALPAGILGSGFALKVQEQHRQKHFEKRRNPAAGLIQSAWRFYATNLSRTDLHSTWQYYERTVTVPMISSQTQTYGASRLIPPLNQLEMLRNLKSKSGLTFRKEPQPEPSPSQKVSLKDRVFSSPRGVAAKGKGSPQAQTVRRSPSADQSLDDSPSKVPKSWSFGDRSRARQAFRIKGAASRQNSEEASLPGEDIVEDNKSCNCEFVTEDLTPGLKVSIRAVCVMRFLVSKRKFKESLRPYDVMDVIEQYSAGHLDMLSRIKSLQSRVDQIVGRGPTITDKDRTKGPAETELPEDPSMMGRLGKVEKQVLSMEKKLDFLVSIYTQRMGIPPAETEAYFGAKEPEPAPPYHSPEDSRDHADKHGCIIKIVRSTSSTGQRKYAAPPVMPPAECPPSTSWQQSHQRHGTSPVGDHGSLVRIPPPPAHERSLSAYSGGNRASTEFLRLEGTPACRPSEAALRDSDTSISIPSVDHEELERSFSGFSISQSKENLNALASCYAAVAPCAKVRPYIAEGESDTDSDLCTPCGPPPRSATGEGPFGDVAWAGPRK
KCNQ1 KCNE1 spec – KCNQ1 inhibitor that also blocks human KCNQ1/KCNE1 channel; inhibition, % at 10 µM; 1,600 compounds, 77% hits; shares compounds with KCNQ1 inh; KCNQ1/KCNE1 cells, FluxOR thallium flux fluorescence;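 active means mean percent inhibition of duplicate wells above the buffer-only control mean plus 3 SD of those controls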;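 further: 0% = buffer only wells and 100% = XE-991 inhibitor control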
* marks the source's active call; other numbers are inactive results.

What do the screens show for `CCc1c(C#N)c(SCCC(=O)Nc2ccc(F)cc2)nc2c1C(=O)CC(C)(C)C2`?
KCNQ1 act: inactive; KCNQ1 inh: 12*; KCNK3 block: inactive; Kir21 block: -0.18; KCNK9 block: inactive; hERG rescue: -19; KCNQ1 inh valid: 130*; CHO KCNQ1 ctr: 0.38*; KCNQ2 inh: 98%*; KCNQ1 KCNE1 spec: 160%*

Results for CCOc1ccc(N=C(C)c2ccccc2O)cc1 ?
KCNQ1 act: inactive; KCNQ1 inh: inactive; KCNK3 block: inactive; Kir21 block: 0; KCNK9 block: inactive; hERG rescue: -1

What do the screens show for `c1ccc2c(c1)OCC(CNc1ncnc3sccc13)O2` (centres undefined)?
KCNQ1 act: inactive; KCNQ1 inh: 12*; KCNK3 block: inactive; Kir21 block: -0.92; KCNK9 block: inactive; hERG rescue: -18; KCNQ1 inh valid: 106*; CHO KCNQ1 ctr: 0.42; KCNQ2 inh: 97%*; KCNQ1 KCNE1 spec: 104%*

Results for O=C1c2ccc(Br)cc2C(=O)N1c1ccc(Cc2ccncc2)cc1 ?
KCNQ1 act: inactive; KCNQ1 inh: 15*; KCNK3 block: inactive; Kir21 block: -1.3; KCNK9 block: inactive; hERG rescue: -10; KCNQ1 inh valid: 140*; CHO KCNQ1 ctr: 0.5; KCNQ1 ephys val: inactive; KCNQ2 inh: 99%*; KCNQ1 KCNE1 spec: 128%*

What do the screens show for `CN(C)/C=C(\C#N)c1nc2ccccc2[nH]1`?
KCNQ1 act: inactive; KCNQ1 inh: inactive; KCNK3 block: inactive; Kir21 block: -0.44; KCNK9 block: inactive; hERG rescue: -5

What do the screens show for `CS(=O)(=O)N(Cc1cccc(CN(C(C(=O)O)c2ccccc2)S(C)(=O)=O)c1)C(C(=O)O)c1ccccc1` (centres undefined)?
KCNQ1 act: inactive; KCNQ1 inh: inactive; KCNK3 block: inactive; Kir21 block: 0.97; KCNK9 block: inactive; hERG rescue: -3

What do the screens show for `O=S(=O)(Nc1c(O)ccc2ccccc12)c1cccc2ccccc12`?
KCNQ1 act: inactive; KCNQ1 inh: 11*; KCNK3 block: inactive; Kir21 block: 2.1; KCNK9 block: inactive; hERG rescue: -20; KCNQ1 inh valid: 32*; CHO KCNQ1 ctr: 0.47; KCNQ2 inh: inactive; KCNQ1 KCNE1 spec: 90%*

Results for c1ccc(Cn2nnnc2C(c2cccnc2)N2CCN(C3CCCCC3)CC2)cc1 (centres undefined) ?
KCNQ1 act: inactive; KCNQ1 inh: 8*; KCNK3 block: inactive; Kir21 block: -0.99; KCNK9 block: inactive; hERG rescue: -12; KCNQ1 inh valid: 39*; CHO KCNQ1 ctr: 0.47; KCNQ2 inh: 64%*; KCNQ1 KCNE1 spec: 38%*

What do the screens show for `CCN(CC)C(C(=O)NC1CCCCC1)c1ccc(C)cc1` (centres undefined)?
KCNQ1 act: inactive; KCNQ1 inh: 7*; KCNK3 block: inactive; Kir21 block: 1.1; KCNK9 block: inactive; hERG rescue: -11; KCNQ1 inh valid: 75*; CHO KCNQ1 ctr: 0.45; KCNQ2 inh: 65%*; KCNQ1 KCNE1 spec: 110%*

Results for CCCCCCNC(=O)C(C#N)c1nc2ccccc2nc1N1CCCC1 (centres undefined) ?
KCNQ1 act: inactive; KCNQ1 inh: 9*; KCNK3 block: inactive; Kir21 block: -2.2; KCNK9 block: inactive; hERG rescue: -8; KCNQ1 inh valid: active; CHO KCNQ1 ctr: 0.2*; KCNQ2 inh: inactive; KCNQ1 KCNE1 spec: inactive
